A short description of the data set: Toxicity liver stage against HepG2, at 10uM. Set-up: test concentration 10 uM, cell line HepG2-A16-CD81EGFP. Particulars: human, HepG2-A16-CD81EGFP cells; read-out: INHIBITION
The class given is cell-based. The procedure, abridged:
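Uninfected HepG2-A16-CD81EGFP cells, 3 × 10^3 per well, 1536-well, plated on prespotted compound at 10 μM final, parasite-free screening media added to match infected plates; puromycin 10 μM positive, DMSO 0.5% negative; run in parallel with 48 h PbLuc assay at 37 °C, 5% CO2; viability by CellTiter-Glo luminescence, normalized to controls.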
On to `O=C(Cc1ccc(Cl)s1)Nc1ccc2c(c1)C(=O)NC2=O`, for which the cytotoxicity at 10 µM was -7.19%.
With `CCCc1cc(C(=O)Nc2nc(SC)ns2)n(C)n1` the figure was 8.49%; with `CCc1c(C)noc1-c1cnc(NC2CC2)nc1-c1cnc(C)cn1`, -29%; with `Brc1cccc(-c2noc(C3COCCO3)n2)c1` (stereo not given), 8.71%.
With `Cc1csc(-c2ccc(NC(=O)N3CCOCC3)cc2)n1` the figure was -9.2%; with `NC(=O)C1Cc2ccccc2CN1CCC(=O)N1CCc2ccccc21` (stereo not given), -4.23%.
With `CC(C)(C)NC(=O)c1cnc2n1CCCC2` the figure was -3.32%.
For `Cc1cnn(CCNCC(=O)Nc2ccc(Cl)cn2)c1`, the cytotoxicity at 10 µM worked out at 1.93%.
With `N#Cc1cccc(OCc2ccoc2C(=O)N2CCCCC2)c1` the figure was -6.57%; with `CCN(Cc1ccco1)C(C)c1nc(C)no1` (stereo not given), -10.1%.
With `CCn1cnnc1C1CCN(C(=O)CC(C)n2cccc2)CC1` (stereo not given), the cytotoxicity at 10 µM is -1.49%.
As for `CCC(C)NC(=O)c1ccc(CNC(=O)CC(C)(C)C)cc1` (stereo not given), the figure is 10%; as for `CCc1nsc(N2CCN(CC(=O)Nc3c(C)n[nH]c3C)CC2)n1`, -3.63%; as for `NC(=O)CN1CCCN(C(=O)c2ccn(-c3ccc(F)cc3)n2)CC1`, -5.69%.
With `O=C(CSc1ccc2c(c1)OCCO2)NS(=O)(=O)c1ccccc1` the figure was -2.56%; with `CCN1CCN(CCC(=O)NC2CC(c3cccc(Cl)c3)C2)CC1` (stereo not given), -7.37%; with `Cc1sc2nc(SC(C)c3nc(C(C)(C)C)no3)nc(N)c2c1C` (stereo not given), -1.13%.
With `CN(CC1CCC1)C(=O)c1ccc(-c2nc(C3CC3)n[nH]2)cc1` the figure was -3.26%; with `O=C(CC1CCCO1)Nc1ccc2c(ccn2CCN2CCOCC2)c1` (stereo not given), 2.55%.
With `O=C(c1ccnc(NC2CC2)c1)N1CCCC1c1cccc(Br)c1` (stereo not given), the cytotoxicity at 10 µM was -6.58%.
With `CCCC(Cn1cnc(-c2ccccc2)c1-c1cncn1CC)N(C)C` (stereo not given) the figure was 7.59%; with `c1cc(-c2cc(C3CCN(Cc4cncnc4)C3)ccn2)ccn1` (stereo not given), -0.969%; with `CSCCC(=O)N1CCc2c(ncnc2N2CCOCC2)C1`, -4.88%.
With `CN1CCN(CCn2cnc3c(F)cccc3c2=O)CC1`, the cytotoxicity at 10 µM is -1.67%.
With `Cc1cc(C(=O)NCCc2cn3nc(C)sc3n2)c(C)o1` the figure was 5.68%; with `COc1ccccc1Oc1ncccc1CNC(=O)C(C)CN` (stereo not given), 0.884%.
With `CCc1ccc2nc(C)cc(C(=O)N[C@@H]3CNC[C@H]3O)c2c1` the figure was -11%; with `CCn1c(C2CCCN(Cc3cc(F)ccc3OC)C2)nn(C)c1=O` (stereo not given), -4.12%.
As to `Cc1nc(C(C)C)sc1C(=O)N(C)CCCc1cnn(C)c1`, the cytotoxicity at 10 µM is -4.6%.
As for `CN(CCC(O)c1ccccc1)c1cc(N2CCOCC2)ncn1` (stereo not given), the figure is -148%; as for `Fc1ccc(-c2nnc(CN3CCCC(Cn4cncn4)C3)o2)cc1` (stereo not given), -4.87%.
In the case of `Cc1nc(-c2ccc(Cl)s2)sc1C(=O)NCCCC(N)=O`, the cytotoxicity at 10 µM was -5.6%.
With `COc1c(C2CCCN2CC(=O)Nc2cc(C)on2)c(C)nn1C` (stereo not given), the cytotoxicity at 10 µM was -1.19%.
As for `Cc1ccc(CN2C[C@H](OCCN(C)C)[C@H]3OCCC[C@H]32)o1`, the figure is -146%.
With `O=C(Nc1cccc(C(=O)OCC2CCCN2)c1)c1ccoc1` (stereo not given) the figure was -3.06%.
With `COCc1nn(CC2CC2)c2c1CN(Cc1cccs1)CC2` the figure was 0.994%; with `CCc1ccc(NS(=O)(=O)C=c2[nH]c(=O)n3cccc3c2=O)cc1`, 8.45%.
`Cc1nc(C)c(CC(=O)N2C[C@@H]3CC[C@H]2CN(c2cnccn2)C3)s1`: the cytotoxicity at 10 µM came to 10.1%.
With `CNc1nc2cn(-c3cccc(OC)c3)c(=O)c-2c[nH]1` the figure was 6.04%; with `CCCn1nccc1NC(=O)CN1CCCC1Cn1nc(C)nc1C` (stereo not given), -6.84%.

For the origin of these results see ChEMBL document CHEMBL4513216, “Probing the Open Global Health Chemical Diversity Library for Multistage-Active Starting Points for Next-Generation Antimalarials” (ACS Infect Dis, 2020).
